We go through 97 compounds from ChEMBL document CHEMBL4513216, “Probing the Open Global Health Chemical Diversity Library for Multistage-Active Starting Points for Next-Generation Antimalarials” (ACS Infect Dis, 2020).

The nature of this data set: Toxicity liver stage against HepG2, at 10uM. In kind it is cell-based. On the set-up: test concentration 10 uM, cell line HepG2-A16-CD81EGFP. The following applies: human, HepG2-A16-CD81EGFP cells; read-out: INHIBITION
The procedure, abridged: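 Uninfected HepG2-A16-CD81EGFP cells, 3 × 10^3 per well, 1536-well, plated on prespotted compound at 10 μM final, parasite-free screening media added to match infected plates; puromycin 10 μM positive, DMSO 0.5% negative; run in parallel with 48 h PbLuc assay at 37 °C, 5% CO2; viability by CellTiter-Glo luminescence, normalized to controls.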

For `COC(=O)c1ccc(NC(=O)[C@@H]2CCCN2C(=O)c2ccco2)s1`, the cytotoxicity at 10 µM was -3.45%.
Next, `Cc1nn(C)c2ncc(S(=O)(=O)N3CCN4CCCC4C3)cc12` (configuration not stated): 2.6%; `COC(=O)C(C)(C)NC(=O)c1cnc(C(C)(C)C)s1`: 3.87%.
Next, `CCc1nc(CN2CCN(C(=O)C3CCCCC3)CC2)cs1`: 3.64%; `O=C(Nc1cnn(CCN2CCOCC2)c1)c1cc(F)ccc1F`: -8.8%.
Regarding `O=C(CN1CC(n2cccn2)C1)NCCc1ccc(F)cc1`, the cytotoxicity at 10 µM was -14.3%.
Next, `CC(C)C(=O)N1CCN(C(=O)CCc2nnc(-c3ccccc3)o2)CC1`: -4.66%.
`c1cc(CN2CCc3c(nnn3CC3CC3)C2COCC2CC2)co1` (configuration not stated): the cytotoxicity at 10 µM amounted to 2.02%.
Consider `CC1(C(=O)N2CCOCC2)CNCCO1` (configuration not stated), for which the cytotoxicity at 10 µM is 1.2%.
Next, `COc1cccc(-c2cc(C3CCCNC3)ccn2)c1` (configuration not stated): 0.207%.
In the case of `NC(=O)NCC(=O)N1C[C@@H]2CC[C@H]1CN(Cc1ccccc1)C2` it was -13.4%.
In the case of `COc1cc(C(=O)N2CC3(CCNCC3)c3cc(Cl)ccc32)ccn1` it was 52.8%.
Turning to `c1ccc(-c2nc(CN3CCOC(Cn4cccn4)C3)co2)cc1` (configuration not stated), the cytotoxicity at 10 µM is 0.724%.
For `CC(C)c1nc(C2CCCN(C(=O)c3cccc4c3OCO4)C2)no1` (configuration not stated), the cytotoxicity at 10 µM is -12%.
In the case of `Cc1cn(CC(=O)NC2CCN(C(=O)C3CC3)CC2)c2ccccc12`, the cytotoxicity at 10 µM is -3.57%.
Turning to `COc1ncc(NCc2cc(C#N)cs2)cc1C(N)=O`, the cytotoxicity at 10 µM stood at 3.8%.
Next, `Cc1ccc(C(=O)Nc2cn[nH]c2)cc1F`: -14.7%; `COc1ccc(CN(C)C(=O)c2nnc(CN(C)C)o2)cc1`: -3.42%; `C[C@@H]1C(=O)NC[C@H]2CN(Cc3ccsc3)C[C@H]21`: 4.22%.
Next, `Cc1cc(C)cc(CNc2ccc(C(=O)NC(C)CO)cc2)c1` (configuration not stated): -5.48%; `Cc1ccc2cc(CN(C)Cc3ncc[nH]3)c(=O)[nH]c2c1`: 1.75%; `Cc1nc(CN(C)C2CCN(CC(=O)N3CCOCC3)C2)no1` (configuration not stated): -4.91%.
Next, `Cc1cccc(N2CCC3(CCN(Cc4ccccn4)CC3)CC2)n1`: 4.17%; `Cc1nc(C)n(CC2CN(CCCc3ccccc3)CCO2)n1` (configuration not stated): 2.89%; `COCC(=O)NCCc1ccc(I)s1`: 11.3%.
Turning to `Cc1nc(CSCCC(=O)NCC(=O)NC(C)C)cs1`, the cytotoxicity at 10 µM was -2.03%.
With `Cc1cnc(CNC(=O)[C@@]23CCO[C@@H]2CCNC3)cn1`, the cytotoxicity at 10 µM is -108%.
In the case of `CC(Cn1cccn1)NCc1csc(-c2ncccn2)n1` (configuration not stated) it was -14.7%.
As for `CCCc1cc(=O)[nH]c2nnc(SCC(=O)NCCc3ccccc3)n12`, the cytotoxicity at 10 µM was 14.2%.
In the case of `Cc1cnn(CCNCc2ccc(OCc3csc(C)n3)cc2)c1` it was -6.32%; in that of `C[C@@H]1CN(C(=O)CCN2CCCC2)CC[C@@]1(O)C1CCOCC1`, -5.15%; in that of `C[C@H](c1ccc(F)cc1)n1c(C2CCC2)n[nH]c1=O`, -5.95%.
In the case of `Cc1cnc(C(=O)N2C[C@H]3CN(Cc4cccc(F)c4)C(=O)[C@H]3C2)cn1` it was -85.7%.
In the case of `Cc1ccc(C(=O)N(C)Cc2ccc3c(c2)OCCO3)c(=O)[nH]1` it was -9.24%; in that of `Cc1cc(C)cc(N(CCC#N)C(=O)CN2CCCC2c2cccs2)c1` (configuration not stated), -1.61%.
With `COc1ccc(CNC(=O)c2nc3c(s2)CCN(C(C)=O)CC3)cc1`, the cytotoxicity at 10 µM was -76.6%.
In the case of `Cc1cc(NC(=O)N2CCN(C)CC2C)n(C)n1` (configuration not stated) it was 9.92%; in that of `COCCN1CCO[C@@H]2CN(Cc3ccc(C)s3)C[C@@H]2C1`, -8.81%; in that of `Cc1cnn(CC2CCCN2C(=O)c2ccc3nnc(C)n3c2)c1` (configuration not stated), -8.11%.
As for `CC(=O)c1cc(C(=O)N2CCC(CC(C)C)C2)c(=O)[nH]c1C` (configuration not stated), the cytotoxicity at 10 µM amounted to 4.4%.
Next, `Cc1n[nH]cc1CNCC1(c2cccc(F)c2)CCOCC1`: 6.48%.
Next, `CCCn1ccnc1CN1CCN(C2CCOCC2)CC(C(N)=O)C1` (configuration not stated): -24.4%.
On to `Cn1cccc1C(=O)N1C[C@@H]2C[C@@H](c3nc(C4CC4)cs3)O[C@@H]2C1`, for which the cytotoxicity at 10 µM is -113%.
In the case of `CCc1noc(CN2CCOC3(CCCC3)C2)n1` it was -3.54%; in that of `COc1cc(N2CC[C@@H](O)[C@@H]2Cc2ccncc2)ncn1`, -84.5%; in that of `COc1ncccc1C(=O)N1CC[C@H]2C[C@@H](C)O[C@@H]2C1`, -7.63%.
Next, `COCCN1CCc2nc(SCc3ccc(F)cc3)[nH]c(=O)c2C1`: -2.33%; `COCC1CC2(CCN(Cc3nc(C)cs3)CC2)CO1` (configuration not stated): -111%; `Cc1cc2nc(CO[C@H]3CN(C)C[C@H]3F)[nH]c2cc1C`: 2.78%.
In the case of `CCOCCN1CCN(CC(=O)NC2(C#N)CCCC2)CC1C` (configuration not stated) it was 5.33%.
On to `CC1=C(c2ccc(Cl)cc2)S(=O)(=O)N=C1N1CCc2ccccc21`, for which the cytotoxicity at 10 µM is -17.1%.
In the case of `Cc1cc(-c2nccs2)nc(C2CCN(Cc3ccc(F)cc3)CC2)n1` it was 6.54%; in that of `CN(C)C(=O)CN1CCCC1c1nccnc1Nc1ccccn1` (configuration not stated), -15%; in that of `O=C(c1cccnc1-n1cncn1)N1CCC(Nc2ccccc2)CC1`, 7.1%.
Next, `NCc1cccc(NC(=O)CCN2CCOCC2)c1`: -0.509%; `O=C(c1ccon1)N1CCc2ncnc(NCc3cccnc3)c2CC1`: -1.9%.
On to `CCC(CNC(=O)c1cncc(Br)c1)N1CCc2ccccc2C1` (configuration not stated), for which the cytotoxicity at 10 µM is 13.4%.
`CC(Cn1cccn1)NC(=O)NCc1ccc(S(C)(=O)=O)cc1` (configuration not stated): the cytotoxicity at 10 µM was determined as 3.64%.
In the case of `CSCC(=O)N(Cc1ccccn1)Cc1ccccc1C` it was 7.79%; in that of `COCCN1C(=O)CO[C@H]2CN(Cc3ccccc3OC)C[C@H]21`, -1.52%; in that of `CCN1CCCC1Cn1ccc2ccc(C(=O)OC)cc2c1=O` (configuration not stated), -7.86%.
On to `O=C(NC1CC(=O)N(C2Cc3ccccc3C2)C1)c1cc[n+]([O-])cc1` (configuration not stated), for which the cytotoxicity at 10 µM was -1.03%.
As for `CC(C)(O)CN1CCC(=O)N(Cc2ccco2)Cc2cc(F)ccc21`, the cytotoxicity at 10 µM is -3.66%.
`CCCc1n[nH]c(C2CN(CCCOc3ccccc3)CCO2)n1` (configuration not stated): the cytotoxicity at 10 µM is -0.409%.
Take `Cn1ccnc1CN1CCC2(CC1)CN(c1cncnc1)C(=O)CO2`: the cytotoxicity at 10 µM is -69.2%.
In the case of `Cc1nc(-c2ccccc2)n(CC(=O)NC(C)(C)C)n1`, the cytotoxicity at 10 µM was -16%.
Take `CC(CNCc1ccncc1)Oc1ccccn1` (configuration not stated): the cytotoxicity at 10 µM is -1.71%.
Next, `Cn1nccc1CN1CCCC(COc2ccccc2F)C1` (configuration not stated): -9.54%; `Cc1nccn1CCC1CCN(C2CCC3(CCNCC3)CC2)CC1`: -1.43%; `CC(C)c1nn(C)c(N2CCOCC2)c1CNCCC(=O)N(C)C`: -16.5%.
Next, `NC(=O)C(NC(=O)Cc1cnn(-c2ccccc2)n1)c1ccccc1` (configuration not stated): -3.05%; `CCOc1ncccc1NC(=O)N1CCCN(C(=O)OC)CC1`: -9.86%.
Next, `Cc1c(C(=O)NS(=O)(=O)c2ccc(F)cc2)cnn1CC(C)C`: -6.63%; `CC(=O)NC(C)C(=O)N(Cc1ccc(C)c(C)c1)C1CC1` (configuration not stated): 8.77%.
As to `CS(=O)(=O)NC1CCCN(c2ccc(C#N)cn2)C1` (configuration not stated), the cytotoxicity at 10 µM is -12.7%.
In the case of `CCc1nc(CN2CCCN(c3ncnc4sccc34)CC2)no1` it was 59.9%; in that of `Cc1noc(-c2ccc(Oc3cccc(CN4CCCC4)c3F)nc2)n1`, -6.03%.
Next, `Cc1noc(C(C)C)c1C(=O)NCc1cccc(CN(C)C)c1`: -8.23%; `NC(=O)CN(Cc1ccc(Br)cc1)C(=O)c1cnccn1`: 8.48%; `COc1ccc(CC(=O)N2CCCC(c3cc(C)[nH]n3)C2)cc1` (configuration not stated): -7.69%.
As for `CCc1ccc(C(=O)NCC2CCCN2CC)o1` (configuration not stated), the cytotoxicity at 10 µM is 0.632%.
Next, `CCCNC(=O)C(C)Oc1ccccc1` (configuration not stated): -6.68%; `CCS(=O)(=O)N1CCC2(CN(c3cccc(C)n3)C2)C1`: 3.5%; `CC(C)Oc1cccc(C(O)CNC(=O)Nc2cccs2)c1` (configuration not stated): 2.19%.
As for `CCN1C(=O)C[C@@H]2[C@@H]1CCN2S(=O)(=O)c1ccccc1`, the cytotoxicity at 10 µM worked out at 2.55%.
Next, `Cc1cc(CN(C)C(=O)NC(C)Cc2ccc(O)cc2)no1` (configuration not stated): 4.93%.
In the case of `O=C(Cn1cnc(NC(=O)c2ccccn2)n1)NCc1ccccc1` it was 9.97%.
For `Cc1ccc(C(C)(O)CNC(=O)c2sccc2Br)o1` (configuration not stated), the cytotoxicity at 10 µM amounted to 4.77%.
Next, `CC(C)Cc1noc(-c2ccc(NCc3noc(C(C)C)n3)nc2)n1`: 0.178%; `CCn1ccnc1CN1CCN(C(C)C(=O)NC2CCCCC2)CC1` (configuration not stated): -2.17%; `O=C(NCCc1ccn(-c2ccc(F)cc2)n1)C1CCCO1` (configuration not stated): -0.198%.
As to `Cc1cc(C(=O)Nc2ccc(OC3CCOCC3)c(C)c2)[nH]n1`, the cytotoxicity at 10 µM is -8.03%.
Next, `Cc1cc(C(=O)N(C)Cc2cccs2)nc(N2CCOCC2)n1`: 4.45%; `CCc1nccn1C1CCCN(C(=O)c2cn3cccnc3n2)C1` (configuration not stated): 92.6%; `O=C(NCc1cccc(F)c1)N1CCc2ncnc(NC3CC3)c2CC1`: -105%.
In the case of `COCc1noc(Cc2cc(Cl)c3c(c2)OCCCO3)n1` it was 0.583%.
Next, `CCCn1c(C)c(CC(=O)N(C)CC(=O)OC)c2c1CC(C)(C)CC2=O`: -0.839%.
